Experimental data as given in ChEMBL document CHEMBL3102846 (Eur J Med Chem, 2014).
The source made the active and inactive calls. The calls are words filed in the database; no cut-off is given here.

Key:
[1] = Inhibition of Wnt3A/beta-catenin signaling in HEK293 cells at 20 uM after 24 hrs by firefly/renilla dual luciferase reporter gene assay relative to vehicle-treated control; assay type: cell-based; parameters: scale not given: the % may be the effect or the level left; conditions: Homo sapiens
Method in brief: (§1)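 HEK293T cells were co-transfected with TOPglow (or FOPglow) plus pCMV Renilla. At 20 h they were reseeded at 18×10^3/well and treated for 24 h with Wnt-3A conditioned medium (from L-Wnt-3A cells) plus analogs (0.01–20 µM; DMSO ≤0.1%). Firefly/Renilla dual-luciferase ratios were expressed as % of DMSO under Wnt-3A. EC50 was taken from sigmoidal concentration–response fits; three independent experiments.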

[2] = Inhibition of Wnt3A/beta-catenin signaling in HEK293 cells at 1 uM after 24 hrs by firefly/renilla dual luciferase reporter gene assay relative to vehicle-treated control; assay type: cell-based; parameters: scale not given: the % may be the effect or the level left; conditions: Homo sapiens; method in brief: as §1
[3] = Inhibition of Wnt3A/beta-catenin signaling in HEK293 cells at 10 uM after 24 hrs by firefly/renilla dual luciferase reporter gene assay relative to vehicle-treated control; assay type: cell-based; parameters: scale not given: the % may be the effect or the level left; conditions: Homo sapiens; method in brief: as §1
[4] = Inhibition of Wnt3A/beta-catenin signaling in HEK293 cells at 5 uM after 24 hrs by firefly/renilla dual luciferase reporter gene assay relative to vehicle-treated control; assay type: cell-based; parameters: scale not given: the % may be the effect or the level left; conditions: Homo sapiens; method in brief: as §1
HEK293T (human) = assay: Cytotoxicity against human HEK293T cells at dual luciferase reporter gene assay EC50 after 24 hrs by MTS assay
[5] = Inhibition of Wnt3A/beta-catenin signaling in HEK293 cells after 24 hrs by firefly/renilla dual luciferase reporter gene assay; assay type: cell-based; conditions: Homo sapiens, HEK293, 24 h; method in brief: as §1
[6] = Inhibition of Wnt3A/beta-catenin signaling in HEK293 cells after 24 hrs by firefly/renilla dual luciferase reporter gene assay relative to curcumin; assay type: cell-based; conditions: Homo sapiens
Method in brief: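 EC50s came from the HEK293T TOPglow/Renilla dual-luciferase assay with Wnt-3A conditioned medium and 24 h compound exposure (0.01–20 µM), using sigmoidal fits; three independent experiments.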

[7] = Inhibition of Wnt3A/beta-catenin signaling-mediated Tcf4 transcriptional activity in human HEK293T cells at dual luciferase reporter gene assay EC50 after 24 hrs by FOPglow reporter gene assay; parameters: scale not given: the % may be the effect or the level left
[8] = Inhibition of Wnt3A/beta-catenin signaling in human U2OS cells assessed as effect on cytoplasmic beta-catenin level at 5 uM after 24 hrs by Western blot analysis; assay type: cell-based
Method in brief: (§2)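 U2OS cells were pretreated with analogs for 24 h, and cytoplasmic and nuclear fractions were prepared for β-catenin immunoblotting. α-Tubulin (cytoplasmic) and lamin A/C (nuclear) were loading references. Bands were quantified by densitometry and expressed as % of DMSO-treated cells, with at least triplicate experiments.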

[9] = Inhibition of Wnt3A/beta-catenin signaling in human U2OS cells assessed as reduction in nuclear beta-catenin accumulation at 5 uM after 24 hrs by Western blot analysis; assay type: cell-based; method in brief: as §2
[10] = Inhibition of Wnt3A/beta-catenin signaling-mediated Tcf4 transcriptional activity in human U2OS cells at 1 uM after 24 hrs by FOPglow reporter gene assay; assay type: cell-based
Method in brief: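 U2OS cells (1.0×10^5/well, 90–95% confluent) were co-transfected with TOPglow or FOPglow (0.3 µg) plus pCMV Renilla. At 20 h they were treated for 24 h with Wnt-3A conditioned medium and analogs. Firefly luciferase was normalized to Renilla and expressed as % of DMSO-treated samples; mean ± S.E.M of three independent experiments.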

Row | Structure (SMILES) | activity [1] [%] | activity [2] [%] | activity [3] [%] | activity [4] [%] | Activity (HEK293T (human)) [%] | EC50 [5] [µM] | fold change (FC) [6] | activity [7] [%] | inhibition [8] | inhibition [9] | inhibition [10] [%]
1 | O=C(/C=C(O)/C=C/c1ccccc1)/C=C/c1ccccc1 | 97.2 | 109 | 107 | 104 |  |  |  |  |  |  | 
2 | O=C(/C=C/c1ccc(O)cc1)c1ccc(O)cc1 | 68.3 | 92.7 | 70.9 | 89.6 |  |  |  |  |  |  | 
3 | O=C1/C(=C/c2ccccc2)CC/C1=C\c1ccccc1 | 18.4 | 82.7 | 25.3 | 41.5 | 83.5 | 3.1 | 6.7 | 82.9 |  |  | 
4 | O=C1/C(=C/c2cccc(F)c2)CCC/C1=C\c1cccc(F)c1 | 104 | 96.1 | 105 | 119 |  |  |  |  |  |  | 
5 | O=C(/C=C/c1ccc(O)cc1)CC(=O)/C=C/c1ccc(O)cc1 | 69.1 | 100 | 72.5 | 77.7 |  |  |  |  |  |  | 
6 | O=C1/C(=C/c2ccc(F)cc2)CCC/C1=C\c1ccc(F)cc1 | 60.2 | 70.3 | 61.6 | 65.2 |  |  |  |  |  |  | 
7 | COc1ccc(/C=C/C(=O)/C=C(O)/C=C/c2ccc(OC)c(OC)c2)cc1OC |  | 102 | 46.5 | 70 | 41.6 | 8.3 | 2.5 | 118 |  |  | 
8 | COc1cccc(/C=C/C(=O)/C=C/c2cccc(OC)c2)c1 | 103 | 100 | 103 | 114 |  |  |  |  |  |  | 
9 | COc1cccc(/C=C/C(=O)/C=C(O)/C=C/c2cccc(OC)c2)c1 | 101 | 97.7 | 108 | 107 |  |  |  |  |  |  | 
10 | O=C1/C(=C/c2ccccc2F)CC/C1=C\c1ccccc1F | 72.8 | 80 | 85.3 | 75.7 |  |  |  |  |  |  | 
11 | COc1ccc(/C=C/C(=O)/C=C/c2ccc(OC)c(OC)c2)cc1OC | 103 | 107 | 109 | 108 |  |  |  |  |  |  | 
12 | COc1cc(/C=C2\CC/C(=C\c3ccc(O)c(OC)c3)C2=O)ccc1O | 13.3 | 91.6 | 37.5 | 54.1 |  | 5.9 | 3.5 | 90.8 |  |  | 
13 | COc1cc(/C=C/C(=O)c2ccc(O)c(OC)c2)ccc1O | 69.6 | 112 | 86.9 | 115 |  |  |  |  |  |  | 
14 | COc1ccc(/C=C2\CC/C(=C\c3ccc(OC)c(O)c3)C2=O)cc1O | 39.2 | 52.6 | 39.5 | 45 | 86.9 | 0.5 | 40.4 | 110 | inactive | inactive | 25.7
15 | COc1cc(/C=C2\CCC/C(=C\c3ccc(O)c(OC)c3)C2=O)ccc1O [CYCLOVALONE] |  | 86.1 | 21.3 | 28.9 |  | 2.6 | 7.9 | 87.6 |  |  | 
16 | COc1cccc(/C=C2\CCC/C(=C\c3cccc(OC)c3)C2=O)c1 | 81.5 | 93.3 | 72.7 | 60.7 |  |  |  |  |  |  | 
17 | COc1cccc(/C=C/C(=O)c2cccc(OC)c2)c1 | 72.9 | 107 | 111 | 108 |  |  |  |  |  |  | 
18 | O=C1/C(=C/c2ccccc2F)CCC/C1=C\c1ccccc1F | 20.9 | 57.7 | 14.5 | 21.9 | 87 | 0.9 | 22.8 | 93 |  |  | 

Row | Structure (SMILES) | activity [1] [%] | activity [2] [%] | activity [3] [%] | activity [4] [%] | Activity (HEK293T (human)) [%] | EC50 [5] [µM] | fold change (FC) [6] | activity [7] [%] | inhibition [8] | inhibition [9] | inhibition [10] [%]
19 | COc1cccc(/C=C2\CC/C(=C\c3cccc(OC)c3)C2=O)c1 | 61.3 | 92.3 | 72 | 72.7 |  |  |  |  |  |  | 
20 | O=C1/C(=C/c2ccccc2)CCC/C1=C\c1ccccc1 [2,6-DIBENZYLIDENECYCLOHEXANONE] | 39 | 85.8 | 40.6 | 49.6 | 100 | 2 | 10.1 | 90.7 |  |  | 
21 | O=C(/C=C/c1ccc(F)c(F)c1)/C=C/c1ccc(F)c(F)c1 | 111 | 103 | 110 | 100 |  |  |  |  |  |  | 
22 | COc1ccc(/C=C/C(=O)/C=C(O)/C=C/c2ccc(OC)c(O)c2)cc1O | 113 | 99.7 | 105 | 110 |  |  |  |  |  |  | 
23 | O=C1/C(=C/c2ccc(F)cc2)CC/C1=C\c1ccc(F)cc1 | 108 | 120 | 105 | 112 |  |  |  |  |  |  | 
24 | COc1ccc(/C=C2\CCC/C(=C\c3ccc(OC)c(OC)c3)C2=O)cc1OC | 40.8 | 97.7 | 62.8 | 64.3 | 62.1 | 15.9 | 1.3 | 104 |  |  | 
25 | O=C1/C(=C/c2ccc(O)cc2)CCC/C1=C\c1ccc(O)cc1 | 16.7 | 51.9 | 26.3 | 26.9 |  | 0.8 | 25.8 | 85.1 | inactive | inactive | 25.7
26 | O=C1/C(=C/c2ccc(F)c(F)c2)CCC/C1=C\c1ccc(F)c(F)c1 | 114 | 94.5 | 118 | 126 |  |  |  |  |  |  | 
27 | COc1ccc(/C=C2\CC/C(=C\c3ccc(OC)c(OC)c3)C2=O)cc1OC | 39.2 | 88.9 | 55.5 | 65.9 |  | 17.1 | 1.2 | 85.2 |  |  | 
28 | COc1ccc(/C=C/C(=O)c2ccc(OC)c(OC)c2)cc1OC | 41.6 | 95 | 60.3 | 86.6 |  |  |  |  |  |  | 
29 | O=C(/C=C/c1ccc(F)c(F)c1)c1ccc(F)c(F)c1 | 59.1 | 117 | 90.2 | 112 |  |  |  |  |  |  | 
30 | COc1ccc(/C=C/C(=O)c2ccc(OC)c(O)c2)cc1O | 25.7 | 95.7 | 42 | 53.9 | 87.2 | 3.9 | 5.3 | 131 |  |  | 
31 | O=C(/C=C/c1ccccc1)c1ccccc1 [CHALCONE] | 18.9 | 102 | 69 | 90.6 |  | 11 | 1.9 | 112 |  |  | 
32 | COc1cc(/C=C/C(=O)/C=C/c2ccc(O)c(OC)c2)ccc1O | 90.4 | 118 | 110 | 111 |  |  |  |  |  |  | 
33 | O=C1/C(=C/c2cccc(F)c2)CC/C1=C\c1cccc(F)c1 | 103 | 124 | 109 | 119 |  |  |  |  |  |  | 
34 | O=C(/C=C(O)/C=C/c1ccc(F)c(F)c1)/C=C/c1ccc(F)c(F)c1 | 93.1 | 83.3 | 89.2 | 92.2 |  |  |  |  |  |  | 
35 | O=C(/C=C/c1ccccc1)/C=C/c1ccccc1 | 77.9 | 93 | 79.7 | 82.7 |  |  |  |  |  |  | 
36 | O=C1/C(=C/c2ccc(F)c(F)c2)CC/C1=C\c1ccc(F)c(F)c1 | 59.5 | 71 | 60.2 | 73.1 |  |  |  |  |  |  | 
